Data from the EternaBench riboswitch data.

Test system: MS2 coat protein
Assay: apparent Kd, MS2 coat protein; higher = weaker binding; RNA-MaP array; FMN 200 µM where present
Outline: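 Designs were transcribed by stalled E. coli RNA polymerase on Illumina sequencing-chip clusters. They were titrated with SNAP-549-labelled MS2 coat protein from 0.7 or 1.5 nM, doubling to 3 µM, in 100 mM Tris-HCl pH 7.5, 80 mM KCl, 4 mM MgCl2, BSA, DTT, yeast tRNA and Tween-20, without and then with constant ligand. The apparent Kd is the median of filtered per-cluster fits after normalisation of green signal to red-channel RNA signal and control-cluster median Fmax.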

[1] = designed as: OFF switch for flavin mononucleotide, no ligand
[2] = ligand present: flavin mononucleotide, designed as: OFF switch for flavin mononucleotide
[3] = designed as: ON switch for flavin mononucleotide, no ligand
[4] = ligand present: flavin mononucleotide, designed as: ON switch for flavin mononucleotide

| Sequence | apparent Kd [1] | apparent Kd [2] | apparent Kd [3] | apparent Kd [4] |
| --- | --- | --- | --- | --- |
| GUUAUUUAUGUAGGAUAUGCGAGGCGAGCCUAAGCAGAAGGACAUGAGGAUCACCCAUGUAUUGCGGUCUGCGUUCAGAUCGCU | 32.4 nM | 150 nM |  |  |
| GCACGACAUGUAGGAUAUCGAGCGCCGAGCGCUCGAGAAGGACAUGAGGAUCACCCAUGUAUUCUGAGUGAGCGAGGUCGUGCA | 45.7 nM | 393 nM |  |  |
| GGUACUCAAAGAGUACCAAUACGAACAUGAGGAUCACCCAUGUAGGAUAUGCUACUCAAAGAGUAGCAGAAGGAUAUGUGUCUA | 16.5 nM | 17.5 nM |  |  |
| ACAUGAGGAUCACCCAUGUUCACAUAGGAUAUUGAUUAUAUUGGUUUUAGAAUAGUAAUUAACCUCAAGAAGGAUGCCAGUUCU |  |  | 13.3 nM | 10 nM |
| UUACUCAUGUAAGGAUAUGCAGCCGUUUCGGCUGCAGAAGGUACUAUAAUACAUGAGGAUCACCCAUGUCUAUACAAUAAAGAC |  |  | 62.9 nM | 26 nM |
| CCAUCGUGUGUGAGGAUAUGCUGGUCCUUGGAUCAGCAGAAGGCACAUGAGGAUCACCCAUGUGAAUACGAUGG | 16.3 nM | 29.5 nM |  |  |
| UGACGGAGCUGAGGAUAUAACAUGAGGAUCACCCAUGUAAGUCUCCAGGAAACUGGAGACAAAUGUUAGAAGGCAGCUCCGUCA | 39.4 nM | 50.7 nM |  |  |
| CUGUUAUAGGUCCAGAAUUACAACAUGAGGAUCACCCAUGUGCAGGAUAUCGAGUUAAUUUUCAACGAGAAGGGCAUAGUCACG | 35.9 nM | 67.6 nM |  |  |
| CUACGAACGAUAGGAUAUACUGAGGUUGAGUGGGUAGAAGGAUCGAUAGUGGAGAAGACAUGAGGAUCACCCAUGUUGUGGAUU |  |  | 176 nM | 45.5 nM |
| GGAAGACAAAGUCUUCCAAAUCGAACAUGAGGAUCACCCAUGUAGGAUAUGCUACUCAAAGAGUAGCAGAAGGACAUGUGCUUU | 40.1 nM | 193 nM |  |  |
| CAGGAUAGAGGAUAUACGUAGAUACAGAUUCAUGUAAUCCUACAUGAGGAUCACCCAUGUAGAAGGCUAUCCUG | 18 nM | 113 nM |  |  |
| GUAGCAUGCCAAGGAUAUUCAUAUAGUAGGCAAACAUGAGGAUCACCCAUGUAAUGAGAGCAGUGGGAGAAGGUGGGAUGCUAC |  |  | 51.5 nM | 31.9 nM |
| GUCGGGUGGGUAGGAUAUGGCUAUGUCUCAUUGCUAGAAGGACCAACUGCUACAUGAGGAUCACCCAUGUCGUAGUGCACCCGG |  |  | 149 nM | 27.5 nM |
| UUGGACGUCGUAGGAUAUGAAGGAUAUUCCUACAUGAGGAUCACCCAUGUUGACAUGGAAGAAGGACAGAAGGACGAUGUCCAU |  |  | 11.3 nM | 5.16 nM |
| AAGCUGCGCCAGAAGGGACCGACAUGAGGAUCACCCAUGUCCACAAGAGUCAGGAUAUGGCGUGGAGGCUCGUUCAAGUCCAGG |  |  | 13.5 nM | 5.73 nM |
| ACCUUACAUGAGGAUCACCCAUGUCAGGAUAUCUCGGACAGCUGAAAACCAGCCGUCCAGAGAAGGGACGAGGA | 13.4 nM | 14.4 nM |  |  |
| ACUUACUGAGGAUAUACAUAGAUUUACAUGAGGAUCACCCAUGUUCCUCUAUGUAUAAAUGUAGAAGGCAGAAGAA | 16.6 nM | 59.1 nM |  |  |
| AGCCAGGAUGAGUACCUGAGCGGGAGAAGGUACGAGGGAUCGUCUGGACAUGAGGAUCACCCAUGUAAGGAUAUCCCGCCUAUU | 8.69 nM | 15 nM |  |  |
| CAUUAAUUCAUUAUAGUUAUUAUACAGGAUAUGUUACAUGAGGAUCACCCAUGUUAUCAUGGUAAACAGAAGGGUAUAUAAAGU | 33.5 nM | 57.5 nM |  |  |
| CGCGAUGCGGUUGGCCCUGGGCGAGAGGAUAUGGGCAGCGGGACAUGAGGAUCACCCAUGUUCUCUCAGAAGGCUCGAGCAGGC |  |  | 217 nM | 34.7 nM |
| UGGUACUAGGGAGGAUAUGGGAAGAUACAUGAGGAUCACCCAUGUUUAAGAAUGCCGGGAGGCAACUAGAAGGCCCUAGUACCU |  |  | 478 nM | 21.2 nM |
| UUACAGUACAGGUAGGAUAUGUAGGGUGGUACAUGAGGAUCACCCAUGUAUCCACCCUUCGAACGGCAGAAGGGCCCGUCACUGC |  |  | 22 nM | 15.4 nM |
| UCAUUGGUUGUGAGGAUAUCGGUGUGAUGGAUUGUCGAGAAGGCACAUGAGGAUCACCCAUGUUUGUUUGGGCU | 577 nM | 449 nM |  |  |
| GUGCUAUGAGGAUAUACGUUGGUGGGCAUCUGUGUGCUCCUACAUGAGGAUCACCCAUGUAGAAGGCAUGUCAC | 12.4 nM | 21.9 nM |  |  |

| Sequence | apparent Kd [1] | apparent Kd [2] | apparent Kd [3] | apparent Kd [4] |
| --- | --- | --- | --- | --- |
| CCGACGAAAGUCGAACGAUGUAGCAGAAGGACAUGAGGAUCACCCAUGUCAGCUGUAACAGCCAUGUAGGAUAUGCUACAUCGG | 4.44 nM | 5.53 nM |  |  |
| CGCUGGUGACAGCAUCCAUCAAAACAUGAGGAUCACCCAUGUAGAAGGCUGUACGGUUACCGUACAGAGGAUAUACAAUGAUGA | 15.9 nM | 26.4 nM |  |  |
| GGAUCGAGUGUGAGGAUAUACCUAUGGAAACAUAGGUAGAAGGCACAUGAGGAUCACCCAUGUCCUAACGGUCC | 350 nM | 514 nM |  |  |
| UGUCGGAGCCGAGGAUAUUACAUGAGGAUCACCCAUGUAUGAACCAAUAGCUGGAAACAGCAAUGUAAGAAGGCUGCUCCGACA | 5.08 nM | 15.7 nM |  |  |
| CAGUACUGAGGAUAUACAUGAGGAUCACCCAUGUUUUCCAGCUAGGAUACUAGCAAAUGUAGAAGGCAGUACUG | 25.1 nM | 249 nM |  |  |
| CGUGUACGAGGAUAUAGAUUGAAUGACAUGAGGAUCACCCAUGUGAUCGAUCUAUUUGAUUUAGAAGGUGUACAUG | 14 nM | 16.9 nM |  |  |
| AAAAAGUCAGGAUAUCGUAGAAAAAUAUAAAUAAGAAAGUACGAGAAGGGACAUGAGGAUCACCCAUGUAAAAA | 33.1 nM | 36.9 nM |  |  |
| GAAGCAUCCAAUAACAUGAGGAUCACCCAUGUCAAAAGACGGGAGGAUAUUGAUCUGAAGAAGAUCAAGAAGGCCUGGUGCUAA |  |  | 10.1 nM | 7.35 nM |
| AGAAAGUCAGGAUAUCAGAAACUAGUCGAAACGACUAGAAAUGAGAAGGGACAUGAGGAUCACCCAUGUAAGAA | 29.7 nM | 43.4 nM |  |  |
| ACUGCUCGAGGAUAUACAUGAGGAUCACCCAUGUAACCCAGAAGCACGGCCUCAGGAUGUAGAAGGCGACGCAA | 13.1 nM | 13.2 nM |  |  |
| GCUGCAUAGGCAGGAUAUGCAAUAAUUCGAAUAGAAUAUAACGAAUUAACAUGAGGAUCACCCAUGUAGAAGGGCCUGUGCAGU | 5.76 nM | 5.58 nM |  |  |
| AAUCAGCGGAACUUGACAUCCCUACAUGAGGAUCACCCAUGUCAGGAUAUAUGCUCUCGAGCUGCAUAGAAGGGACAUAGUGGG | 50.6 nM | 71.3 nM |  |  |
| GGUUGACAAAGUCAACCUAUUCGAACAUGAGGAUCACCCAUGUAGGAUAUGCUACUCAAAGAGUAGCAGAAGGACAUGUGCCUU | 32.7 nM | 172 nM |  |  |
| AACAUGUCAGGAUAUGCAACAGGAGACUGACACGCGAGUGAGCAGAAGGGACAUGAGGAUCACCCAUGUUCAAA | 19.1 nM | 17.4 nM |  |  |
| GGUGUAUAUGAGAAGGCGAUCAUGAAACAUGAUCGAGGAUAUCAUGUAAACAUGAGGAUCACCCAUGUAUGGGAAUAUUGCACC |  |  | 133 nM | 15 nM |
| CGCUCUAUAUAUAAGGCAAGAAUCAGAAGGCGUUACAUGAGGAUCACCCAUGUUUUGUAUAGUAACGAGGAUAUGAUAUGAGCG | 15.3 nM | 15.1 nM |  |  |
| GCGUAUUAGGUGUAGCUAGUCAUUCAAGAAGGGUGAAGAACAUGAGGAUCACCCAUGUUGUUUUUACAGGAUAUUGAUAUACGC |  |  | 68 nM | 8.52 nM |
| UUUACAUGAGGAUCACCCAUGUAUAGAACGGUUCAUUAAAGUGAGGAUAUACAUAAUUUUAAAUUGUAGAAGGCACUGGGUACA |  |  | 17.7 nM | 19.1 nM |
| GGAUAGGACAGAGGAUAUACGUGCUAGAGAUACUAGCAAAAUUUACUCACAUGAGGAUCACCCAUGUAGAAGGCUGUCCUAUCG | 5.09 nM | 22.2 nM |  |  |
| GGCAGCGGACAAGGAUAUAAGACGCAGACCAAAUUAGAAGGUGUUAUCUGGCAAUGCGAAAGCAGACAUGAGGAUCACCCAUGU |  |  | 66.3 nM | 65.1 nM |
| AAUAUGUUGCAGAAGGUUAUAUUUAUAACGUUCCUCAUGACAUGAGGAUCACCCAUGUAAUUGUUGAAGGAUAUGCAAUAUAUU | 5.41 nM | 5.62 nM |  |  |
| GCCUAACAUGAGGAUCACCCAUGUCGUGGGUUGUUAGGAUAUGGACCGCAAAACGCGGUACCAGAAGGAAUAGAAA |  |  | 555 nM | 297 nM |
| UGUCGGAGCAGAGGAUAUUACAUGAGGAUCACCCAUGUAUGGACCAAUAGCUGGAAACAGCAAUGUAAGAAGGCUGCUCCGACA | 18.3 nM | 215 nM |  |  |
| CUUGGGUGGCUGGAGGAUAUUCGAGUGGUAACAUGAGGAUCACCCAUGUGUCGCGCGGUACACGAGGAGAAGGCUGGCGGCCGGC |  |  | 146 nM | 54.6 nM |
